Assay results from ChEMBL document CHEMBL5724801, “EUbOPEN Chemogenomics Library - Multiplex” (2024).
Where “and” joins values, the source holds several entries; their conditions need not be identical. Equal entries are not always repeated.

Legend:
Assay type in all cases: toxicity, cell-based
Fibroblast = assay: Multiplex assay against human fibroblast
Method in brief: (§1)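 Four dyes were applied at seeding to live cells: Hoechst33342, BioTracker Green Microtubule Cytoskeleton Dye, MitoTracker Red and Annexin V Alexa Fluor 680. Imaging after compound addition used a CQ1 microscope at 37°C and 5% CO2. CellPathfinder machine-learning gating then sorted cells into Hoechst high-intensity objects or normal cells, normal cells into healthy, pyknosed or fragmented nuclei, and pyknosed cells into mitotic or apoptotic, with tubulin, mitochondrial-mass and membrane-permeability phenotypes given as per cents of healthy-nucleus cells.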

HEK-293T = assay: Multiplex assay against HEK293T; details: human; method in brief: as §1
U2OS = assay: Multiplex assay against U2OS; details: human; method in brief: as §1
[1] = 12 h, 1 µM, compound concentration 1 uM
[2] = 12 h, 10 µM, compound concentration 10 uM
[3] = 24 h, 1 µM, compound concentration 1 uM
[4] = 24 h, 10 µM, compound concentration 10 uM
[5] = 48 h, 1 µM, compound concentration 1 uM
[6] = 48 h, 10 µM, compound concentration 10 uM

## Cc1ccc(/C(=C\CN2CCCC2)c2ccccn2)cc1 [TRIPROLIDINE]
Fibroblast; [1]
  Population Apoptotic (%): 52% and 41%
  Population Fragmented Nuclei (%): 17% and 28%
  Population Healthy Nuclei (%): 64% and 45%
  Population Hoechst High Intensity Objects (%): 3% and 4%
  Population Membrane Permeable-Phenotype (%): 0% and 1%
  Population Mitochondria Different-Phenotype (%): 9%
  Population Mitotic Cells (%): 47% and 58%
  Population Normal (%): 96% and 95%
  Population Pyknosed Nuclei (%): 18% and 25%
  Population Tubulin-Different-Phenotype (%): 29% and 60%
  Total Cell Count: 119 and 127
Fibroblast; [2]
  Population Apoptotic (%): 57% and 50%
  Population Fragmented Nuclei (%): 14% and 26%
  Population Healthy Nuclei (%): 64% and 52%
  Population Hoechst High Intensity Objects (%): 2%
  Population Membrane Permeable-Phenotype (%): 0% and 9%
  Population Mitochondria Different-Phenotype (%): 5% and 9%
  Population Mitotic Cells (%): 42% and 50%
  Population Normal (%): 97%
  Population Pyknosed Nuclei (%): 20% and 21%
  Population Tubulin-Different-Phenotype (%): 44% and 59%
  Total Cell Count: 139 and 141
Fibroblast; [3]
  Population Apoptotic (%): 43% and 46%
  Population Fragmented Nuclei (%): 17% and 29%
  Population Healthy Nuclei (%): 69% and 43%
  Population Hoechst High Intensity Objects (%): 4% and 9%
  Population Membrane Permeable-Phenotype (%): 1% and 6%
  Population Mitochondria Different-Phenotype (%): 3% and 6%
  Population Mitotic Cells (%): 56% and 53%
  Population Normal (%): 95% and 90%
  Population Pyknosed Nuclei (%): 13% and 27%
  Population Tubulin-Different-Phenotype (%): 23% and 64%
  Total Cell Count: 128 and 121
Fibroblast; [4]
  Population Apoptotic (%): 47% and 58%
  Population Fragmented Nuclei (%): 15% and 29%
  Population Healthy Nuclei (%): 68% and 52%
  Population Hoechst High Intensity Objects (%): 4% and 2%
  Population Membrane Permeable-Phenotype (%): 0% and 6%
  Population Mitochondria Different-Phenotype (%): 3% and 12%
  Population Mitotic Cells (%): 52% and 41%
  Population Normal (%): 95% and 97%
  Population Pyknosed Nuclei (%): 15% and 17%
  Population Tubulin-Different-Phenotype (%): 41% and 62%
  Total Cell Count: 142 and 141
Fibroblast; [5]
  Population Apoptotic (%): 54% and 52%
  Population Fragmented Nuclei (%): 26% and 29%
  Population Healthy Nuclei (%): 65% and 48%
  Population Hoechst High Intensity Objects (%): 3% and 7%
  Population Membrane Permeable-Phenotype (%): 1% and 7%
  Population Mitochondria Different-Phenotype (%): 2% and 10%
  Population Mitotic Cells (%): 45% and 48%
  Population Normal (%): 96% and 92%
  Population Pyknosed Nuclei (%): 8% and 21%
  Population Tubulin-Different-Phenotype (%): 31% and 57%
  Total Cell Count: 135 and 124
Fibroblast; [6]
  Population Apoptotic (%): 38% and 42%
  Population Fragmented Nuclei (%): 20% and 32%
  Population Healthy Nuclei (%): 69% and 56%
  Population Hoechst High Intensity Objects (%): 7% and 5%
  Population Membrane Permeable-Phenotype (%): 1% and 5%
  Population Mitochondria Different-Phenotype (%): 6% and 9%
  Population Mitotic Cells (%): 61% and 57%
  Population Normal (%): 92% and 94%
  Population Pyknosed Nuclei (%): 9% and 10%
  Population Tubulin-Different-Phenotype (%): 35% and 54%
  Total Cell Count: 142 and 140
HEK-293T; [1]
  Population Apoptotic (%): 34% and 50%
  Population Fragmented Nuclei (%): 6% and 3%
  Population Healthy Nuclei (%): 83% and 84%
  Population Hoechst High Intensity Objects (%): 7% and 5%
  Population Membrane Permeable-Phenotype (%): 0%
  Population Mitochondria Different-Phenotype (%): 45% and 55%
  Population Mitotic Cells (%): 65% and 50%
  Population Normal (%): 92% and 94%
  Population Pyknosed Nuclei (%): 9% and 11%
  Population Tubulin-Different-Phenotype (%): 24% and 17%
  Total Cell Count: 424 and 446
HEK-293T; [2]
  Population Apoptotic (%): 44%
  Population Fragmented Nuclei (%): 10% and 6%
  Population Healthy Nuclei (%): 72% and 77%
  Population Hoechst High Intensity Objects (%): 15% and 8%
  Population Membrane Permeable-Phenotype (%): 0%
  Population Mitochondria Different-Phenotype (%): 67% and 74%
  Population Mitotic Cells (%): 56%
  Population Normal (%): 84% and 91%
  Population Pyknosed Nuclei (%): 16% and 15%
  Population Tubulin-Different-Phenotype (%): 53% and 45%
  Total Cell Count: 368 and 344
HEK-293T; [3]
  Population Apoptotic (%): 30%
  Population Fragmented Nuclei (%): 10% and 9%
  Population Healthy Nuclei (%): 78% and 82%
  Population Hoechst High Intensity Objects (%): 3% and 7%
  Population Membrane Permeable-Phenotype (%): 0%
  Population Mitochondria Different-Phenotype (%): 27% and 34%
  Population Mitotic Cells (%): 70% and 69%
  Population Normal (%): 96% and 92%
  Population Pyknosed Nuclei (%): 10% and 7%
  Population Tubulin-Different-Phenotype (%): 18% and 9%
  Total Cell Count: 574 and 541
HEK-293T; [4]
  Population Apoptotic (%): 36% and 27%
  Population Fragmented Nuclei (%): 8% and 9%
  Population Healthy Nuclei (%): 78% and 80%
  Population Hoechst High Intensity Objects (%): 9% and 4%
  Population Membrane Permeable-Phenotype (%): 0%
  Population Mitochondria Different-Phenotype (%): 55% and 54%
  Population Mitotic Cells (%): 63% and 72%
  Population Normal (%): 90% and 95%
  Population Pyknosed Nuclei (%): 13% and 10%
  Population Tubulin-Different-Phenotype (%): 43% and 26%
  Total Cell Count: 490 and 464
HEK-293T; [5]
  Population Apoptotic (%): 16% and 37%
  Population Fragmented Nuclei (%): 14% and 10%
  Population Healthy Nuclei (%): 79% and 84%
  Population Hoechst High Intensity Objects (%): 1% and 3%
  Population Membrane Permeable-Phenotype (%): 2% and 1%
  Population Mitochondria Different-Phenotype (%): 17% and 13%
  Population Mitotic Cells (%): 83% and 62%
  Population Normal (%): 98% and 96%
  Population Pyknosed Nuclei (%): 6% and 4%
  Population Tubulin-Different-Phenotype (%): 11% and 6%
  Total Cell Count: 950 and 837
HEK-293T; [6]
  Population Apoptotic (%): 43% and 33%
  Population Fragmented Nuclei (%): 16% and 13%
  Population Healthy Nuclei (%): 74% and 78%
  Population Hoechst High Intensity Objects (%): 6% and 4%
  Population Membrane Permeable-Phenotype (%): 0% and 1%
  Population Mitochondria Different-Phenotype (%): 46% and 43%
  Population Mitotic Cells (%): 56% and 66%
  Population Normal (%): 93% and 95%
  Population Pyknosed Nuclei (%): 9% and 7%
  Population Tubulin-Different-Phenotype (%): 29% and 25%
  Total Cell Count: 674 and 644
U2OS; [1]
  Population Apoptotic (%): 85%
  Population Fragmented Nuclei (%): 29% and 18%
  Population Healthy Nuclei (%): 61% and 70%
  Population Hoechst High Intensity Objects (%): 2% and 3%
  Population Membrane Permeable-Phenotype (%): 4% and 6%
  Population Mitochondria Different-Phenotype (%): 2% and 1%
  Population Mitotic Cells (%): 15% and 14%
  Population Normal (%): 97% and 96%
  Population Pyknosed Nuclei (%): 8% and 11%
  Population Tubulin-Different-Phenotype (%): 1% and 5%
  Total Cell Count: 244 and 126
U2OS; [2]
  Population Apoptotic (%): 87% and 75%
  Population Fragmented Nuclei (%): 25% and 15%
  Population Healthy Nuclei (%): 64% and 77%
  Population Hoechst High Intensity Objects (%): 3% and 0%
  Population Membrane Permeable-Phenotype (%): 29% and 14%
  Population Mitochondria Different-Phenotype (%): 23% and 18%
  Population Mitotic Cells (%): 12% and 25%
  Population Normal (%): 96% and 99%
  Population Pyknosed Nuclei (%): 9% and 7%
  Population Tubulin-Different-Phenotype (%): 24% and 15%
  Total Cell Count: 264 and 114
U2OS; [3]
  Population Apoptotic (%): 89% and 81%
  Population Fragmented Nuclei (%): 23% and 20%
  Population Healthy Nuclei (%): 66% and 68%
  Population Hoechst High Intensity Objects (%): 1% and 4%
  Population Membrane Permeable-Phenotype (%): 4% and 9%
  Population Mitochondria Different-Phenotype (%): 3% and 6%
  Population Mitotic Cells (%): 10% and 18%
  Population Normal (%): 98% and 96%
  Population Pyknosed Nuclei (%): 9% and 11%
  Population Tubulin-Different-Phenotype (%): 2% and 5%
  Total Cell Count: 297 and 150
U2OS; [4]
  Population Apoptotic (%): 75% and 78%
  Population Fragmented Nuclei (%): 27% and 19%
  Population Healthy Nuclei (%): 62% and 70%
  Population Hoechst High Intensity Objects (%): 2% and 1%
  Population Membrane Permeable-Phenotype (%): 12% and 11%
  Population Mitochondria Different-Phenotype (%): 15% and 13%
  Population Mitotic Cells (%): 24% and 21%
  Population Normal (%): 97% and 98%
  Population Pyknosed Nuclei (%): 10% and 9%
  Population Tubulin-Different-Phenotype (%): 8% and 6%
  Total Cell Count: 320 and 149
U2OS; [5]
  Population Apoptotic (%): 86% and 76%
  Population Fragmented Nuclei (%): 17%
  Population Healthy Nuclei (%): 73% and 75%
  Population Hoechst High Intensity Objects (%): 2% and 3%
  Population Membrane Permeable-Phenotype (%): 3% and 5%
  Population Mitochondria Different-Phenotype (%): 3%
  Population Mitotic Cells (%): 13% and 23%
  Population Normal (%): 97% and 96%
  Population Pyknosed Nuclei (%): 9% and 6%
  Population Tubulin-Different-Phenotype (%): 3% and 4%
  Total Cell Count: 398 and 209
U2OS; [6]
  Population Apoptotic (%): 86% and 89%
  Population Fragmented Nuclei (%): 24% and 15%
  Population Healthy Nuclei (%): 65% and 74%
  Population Hoechst High Intensity Objects (%): 2% and 4%
  Population Membrane Permeable-Phenotype (%): 11% and 9%
  Population Mitochondria Different-Phenotype (%): 8%
  Population Mitotic Cells (%): 13% and 10%
  Population Normal (%): 97% and 95%
  Population Pyknosed Nuclei (%): 9%
  Population Tubulin-Different-Phenotype (%): 7% and 6%
  Total Cell Count: 453 and 203
